Test results taken from ChEMBL document CHEMBL4689842, “EUbOPEN Chemogenomics Library wave 1” (2021).

Test system: Fibroblast
Assay: Multiplex assay against human fibroblast
Assay type: toxicity, cell-based
Summary of the method: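 Hoechst33342, BioTracker Green Microtubule Cytoskeleton Dye, MitoTracker Red and Annexin V Alexa Fluor 680 were added to live cells at seeding, and imaging on a CQ1 microscope at 37°C and 5% CO2 followed compound addition. Gating by CellPathfinder machine learning separated cells into Hoechst high-intensity objects or normal cells, then normal cells into healthy, pyknosed or fragmented nuclei, then pyknosed cells into mitotic or apoptotic. Per cents of healthy-nucleus cells are reported for the tubulin, mitochondrial-mass and membrane-permeability phenotypes.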

[1] = 12 h, 1 µM, compound concentration 1 uM, replicate 1
[2] = 12 h, 1 µM, compound concentration 1 uM, replicate 2
[3] = 12 h, 10 µM, compound concentration 10 uM, replicate 1
[4] = 12 h, 10 µM, compound concentration 10 uM, replicate 2
[5] = 24 h, 1 µM, compound concentration 1 uM, replicate 1
[6] = 24 h, 1 µM, compound concentration 1 uM, replicate 2
[7] = 24 h, 10 µM, compound concentration 10 uM, replicate 1
[8] = 24 h, 10 µM, compound concentration 10 uM, replicate 2
[9] = 48 h, 1 µM, compound concentration 1 uM, replicate 1
[10] = 48 h, 1 µM, compound concentration 1 uM, replicate 2
[11] = 48 h, 10 µM, compound concentration 10 uM, replicate 1
[12] = 48 h, 10 µM, compound concentration 10 uM, replicate 2

## CN(C)C(=O)C(CCN1CCC(O)(c2ccc(Cl)cc2)CC1)(c1ccccc1)c1ccccc1.Cl [LOPERAMIDE HYDROCHLORIDE]
[1]
  Population Apoptotic (%): 54%
  Population Fragmented Nuclei (%): 26%
  Population Healthy Nuclei (%): 42%
  Population Hoechst High Intensity Objects (%): 12%
  Population Membrane Permeable-Phenotype (%): 19%
  Population Mitochondria Different-Phenotype (%): 19%
  Population Mitotic Cells (%): 45%
  Population Normal (%): 87%
  Population Pyknosed Nuclei (%): 31%
  Population Tubulin-Different-Phenotype (%): 54%
  Total Cell Count: 155
[2]
  Population Apoptotic (%): 25%
  Population Fragmented Nuclei (%): 5%
  Population Healthy Nuclei (%): 88%
  Population Hoechst High Intensity Objects (%): 7%
  Population Membrane Permeable-Phenotype (%): 11%
  Population Mitochondria Different-Phenotype (%): 90%
  Population Mitotic Cells (%): 75%
  Population Normal (%): 92%
  Population Pyknosed Nuclei (%): 6%
  Population Tubulin-Different-Phenotype (%): 65%
  Total Cell Count: 55
[3]
  Population Apoptotic (%): 64%
  Population Fragmented Nuclei (%): 23%
  Population Healthy Nuclei (%): 29%
  Population Hoechst High Intensity Objects (%): 12%
  Population Membrane Permeable-Phenotype (%): 0%
  Population Mitochondria Different-Phenotype (%): 87%
  Population Mitotic Cells (%): 35%
  Population Normal (%): 87%
  Population Pyknosed Nuclei (%): 46%
  Population Tubulin-Different-Phenotype (%): 92%
  Total Cell Count: 158
[4]
  Population Apoptotic (%): 82%
  Population Fragmented Nuclei (%): 8%
  Population Healthy Nuclei (%): 48%
  Population Hoechst High Intensity Objects (%): 6%
  Population Membrane Permeable-Phenotype (%): 94%
  Population Mitochondria Different-Phenotype (%): 100%
  Population Mitotic Cells (%): 17%
  Population Normal (%): 93%
  Population Pyknosed Nuclei (%): 43%
  Population Tubulin-Different-Phenotype (%): 100%
  Total Cell Count: 64
[5]
  Population Apoptotic (%): 45%
  Population Fragmented Nuclei (%): 22%
  Population Healthy Nuclei (%): 52%
  Population Hoechst High Intensity Objects (%): 12%
  Population Membrane Permeable-Phenotype (%): 19%
  Population Mitochondria Different-Phenotype (%): 20%
  Population Mitotic Cells (%): 54%
  Population Normal (%): 87%
  Population Pyknosed Nuclei (%): 25%
  Population Tubulin-Different-Phenotype (%): 55%
  Total Cell Count: 157
[6]
  Population Apoptotic (%): 53%
  Population Fragmented Nuclei (%): 5%
  Population Healthy Nuclei (%): 71%
  Population Hoechst High Intensity Objects (%): 4%
  Population Membrane Permeable-Phenotype (%): 16%
  Population Mitochondria Different-Phenotype (%): 89%
  Population Mitotic Cells (%): 46%
  Population Normal (%): 95%
  Population Pyknosed Nuclei (%): 22%
  Population Tubulin-Different-Phenotype (%): 62%
  Total Cell Count: 68
[7]
  Population Apoptotic (%): 82%
  Population Fragmented Nuclei (%): 26%
  Population Healthy Nuclei (%): 33%
  Population Hoechst High Intensity Objects (%): 24%
  Population Membrane Permeable-Phenotype (%): 7%
  Population Mitochondria Different-Phenotype (%): 77%
  Population Mitotic Cells (%): 17%
  Population Normal (%): 75%
  Population Pyknosed Nuclei (%): 39%
  Population Tubulin-Different-Phenotype (%): 92%
  Total Cell Count: 156
[8]
  Population Apoptotic (%): 98%
  Population Fragmented Nuclei (%): 10%
  Population Healthy Nuclei (%): 26%
  Population Hoechst High Intensity Objects (%): 10%
  Population Membrane Permeable-Phenotype (%): 86%
  Population Mitochondria Different-Phenotype (%): 95%
  Population Mitotic Cells (%): 1%
  Population Normal (%): 89%
  Population Pyknosed Nuclei (%): 62%
  Population Tubulin-Different-Phenotype (%): 95%
  Total Cell Count: 70
[9]
  Population Apoptotic (%): 67%
  Population Fragmented Nuclei (%): 29%
  Population Healthy Nuclei (%): 46%
  Population Hoechst High Intensity Objects (%): 14%
  Population Membrane Permeable-Phenotype (%): 8%
  Population Mitochondria Different-Phenotype (%): 9%
  Population Mitotic Cells (%): 32%
  Population Normal (%): 85%
  Population Pyknosed Nuclei (%): 23%
  Population Tubulin-Different-Phenotype (%): 56%
  Total Cell Count: 155
[10]
  Population Apoptotic (%): 75%
  Population Fragmented Nuclei (%): 34%
  Population Healthy Nuclei (%): 62%
  Population Hoechst High Intensity Objects (%): 12%
  Population Membrane Permeable-Phenotype (%): 12%
  Population Mitochondria Different-Phenotype (%): 8%
  Population Mitotic Cells (%): 25%
  Population Normal (%): 87%
  Population Pyknosed Nuclei (%): 3%
  Population Tubulin-Different-Phenotype (%): 70%
  Total Cell Count: 137
[11]
  Population Apoptotic (%): 86%
  Population Fragmented Nuclei (%): 36%
  Population Healthy Nuclei (%): 38%
  Population Hoechst High Intensity Objects (%): 36%
  Population Membrane Permeable-Phenotype (%): 2%
  Population Mitochondria Different-Phenotype (%): 70%
  Population Mitotic Cells (%): 13%
  Population Normal (%): 63%
  Population Pyknosed Nuclei (%): 25%
  Population Tubulin-Different-Phenotype (%): 70%
  Total Cell Count: 139
[12]
  Population Apoptotic (%): 90%
  Population Fragmented Nuclei (%): 37%
  Population Healthy Nuclei (%): 52%
  Population Hoechst High Intensity Objects (%): 45%
  Population Membrane Permeable-Phenotype (%): 0%
  Population Mitochondria Different-Phenotype (%): 85%
  Population Mitotic Cells (%): 9%
  Population Normal (%): 54%
  Population Pyknosed Nuclei (%): 9%
  Population Tubulin-Different-Phenotype (%): 88%
  Total Cell Count: 214

## C=C1/C(=C\C=C2/CCC[C@]3(C)[C@@H]([C@H](C)/C=C/[C@H](C)C(C)C)CC[C@@H]23)C[C@@H](O)C[C@@H]1O [DOXERCALCIFEROL]
[1]
  Population Apoptotic (%): 63%
  Population Fragmented Nuclei (%): 23%
  Population Healthy Nuclei (%): 33%
  Population Hoechst High Intensity Objects (%): 10%
  Population Membrane Permeable-Phenotype (%): 10%
  Population Mitochondria Different-Phenotype (%): 0%
  Population Mitotic Cells (%): 36%
  Population Normal (%): 89%
  Population Pyknosed Nuclei (%): 42%
  Population Tubulin-Different-Phenotype (%): 14%
  Total Cell Count: 94
[2]
  Population Apoptotic (%): 40%
  Population Fragmented Nuclei (%): 1%
  Population Healthy Nuclei (%): 90%
  Population Hoechst High Intensity Objects (%): 1%
  Population Membrane Permeable-Phenotype (%): 5%
  Population Mitochondria Different-Phenotype (%): 14%
  Population Mitotic Cells (%): 60%
  Population Normal (%): 98%
  Population Pyknosed Nuclei (%): 8%
  Population Tubulin-Different-Phenotype (%): 9%
  Total Cell Count: 111
[3]
  Population Apoptotic (%): 30%
  Population Fragmented Nuclei (%): 72%
  Population Healthy Nuclei (%): 21%
  Population Hoechst High Intensity Objects (%): 11%
  Population Membrane Permeable-Phenotype (%): 4%
  Population Mitochondria Different-Phenotype (%): 15%
  Population Mitotic Cells (%): 69%
  Population Normal (%): 88%
  Population Pyknosed Nuclei (%): 5%
  Population Tubulin-Different-Phenotype (%): 28%
  Total Cell Count: 247
[4]
  Population Apoptotic (%): 0%
  Population Fragmented Nuclei (%): 27%
  Population Healthy Nuclei (%): 67%
  Population Hoechst High Intensity Objects (%): 6%
  Population Membrane Permeable-Phenotype (%): 2%
  Population Mitochondria Different-Phenotype (%): 21%
  Population Mitotic Cells (%): 100%
  Population Normal (%): 93%
  Population Tubulin-Different-Phenotype (%): 13%
  Total Cell Count: 61
[5]
  Population Apoptotic (%): 38%
  Population Fragmented Nuclei (%): 18%
  Population Healthy Nuclei (%): 48%
  Population Hoechst High Intensity Objects (%): 10%
  Population Membrane Permeable-Phenotype (%): 22%
  Population Mitochondria Different-Phenotype (%): 2%
  Population Mitotic Cells (%): 61%
  Population Normal (%): 89%
  Population Pyknosed Nuclei (%): 34%
  Population Tubulin-Different-Phenotype (%): 27%
  Total Cell Count: 112
[6]
  Population Apoptotic (%): 42%
  Population Fragmented Nuclei (%): 5%
  Population Healthy Nuclei (%): 86%
  Population Hoechst High Intensity Objects (%): 4%
  Population Membrane Permeable-Phenotype (%): 4%
  Population Mitochondria Different-Phenotype (%): 7%
  Population Mitotic Cells (%): 57%
  Population Normal (%): 95%
  Population Pyknosed Nuclei (%): 8%
  Population Tubulin-Different-Phenotype (%): 14%
  Total Cell Count: 157
[7]
  Population Apoptotic (%): 69%
  Population Fragmented Nuclei (%): 55%
  Population Healthy Nuclei (%): 36%
  Population Hoechst High Intensity Objects (%): 9%
  Population Membrane Permeable-Phenotype (%): 12%
  Population Mitochondria Different-Phenotype (%): 6%
  Population Mitotic Cells (%): 30%
  Population Normal (%): 90%
  Population Pyknosed Nuclei (%): 8%
  Population Tubulin-Different-Phenotype (%): 9%
  Total Cell Count: 304
[8]
  Population Apoptotic (%): 33%
  Population Fragmented Nuclei (%): 25%
  Population Healthy Nuclei (%): 70%
  Population Hoechst High Intensity Objects (%): 3%
  Population Membrane Permeable-Phenotype (%): 1%
  Population Mitochondria Different-Phenotype (%): 16%
  Population Mitotic Cells (%): 66%
  Population Normal (%): 96%
  Population Pyknosed Nuclei (%): 4%
  Population Tubulin-Different-Phenotype (%): 13%
  Total Cell Count: 83
[9]
  Population Apoptotic (%): 66%
  Population Fragmented Nuclei (%): 22%
  Population Healthy Nuclei (%): 58%
  Population Hoechst High Intensity Objects (%): 18%
  Population Membrane Permeable-Phenotype (%): 21%
  Population Mitochondria Different-Phenotype (%): 3%
  Population Mitotic Cells (%): 33%
  Population Normal (%): 81%
  Population Pyknosed Nuclei (%): 18%
  Population Tubulin-Different-Phenotype (%): 35%
  Total Cell Count: 118
[10]
  Population Apoptotic (%): 0%
  Population Fragmented Nuclei (%): 27%
  Population Healthy Nuclei (%): 72%
  Population Hoechst High Intensity Objects (%): 42%
  Population Membrane Permeable-Phenotype (%): 17%
  Population Mitochondria Different-Phenotype (%): 2%
  Population Mitotic Cells (%): 0%
  Population Normal (%): 57%
  Population Pyknosed Nuclei (%): 0%
  Population Tubulin-Different-Phenotype (%): 37%
  Total Cell Count: 165
[11]
  Population Apoptotic (%): 86%
  Population Fragmented Nuclei (%): 33%
  Population Healthy Nuclei (%): 46%
  Population Hoechst High Intensity Objects (%): 12%
  Population Membrane Permeable-Phenotype (%): 23%
  Population Mitochondria Different-Phenotype (%): 0%
  Population Mitotic Cells (%): 13%
  Population Normal (%): 87%
  Population Pyknosed Nuclei (%): 19%
  Population Tubulin-Different-Phenotype (%): 2%
  Total Cell Count: 351
[12]
  Population Apoptotic (%): 100%
  Population Fragmented Nuclei (%): 39%
  Population Healthy Nuclei (%): 59%
  Population Hoechst High Intensity Objects (%): 14%
  Population Mitochondria Different-Phenotype (%): 1%
  Population Mitotic Cells (%): 0%
  Population Normal (%): 85%
  Population Pyknosed Nuclei (%): 1%
  Population Tubulin-Different-Phenotype (%): 49%
  Total Cell Count: 128
